Assay results reported in ChEMBL document CHEMBL1135742, “Modification of the structure of a metallopeptide: synthesis and biological evaluation of (111)In-labeled DOTA-conjugated rhenium-cyclized alpha-MSH analogues” (J Med Chem, 2002).

Organism: Mus musculus
Experiment: Uptake Ratio of Tumor/liver (each in % ID/g) in B16/F1 Murine Melanoma-Bearing C57 Mice at 2 h
Format: functional, organism-based
Settings: not given
Method in brief: (§1)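 C57 BL/6 female mice (7–8 weeks) carried B16/F1 tumours from 1×10^6 cells given s.c. in the right flank; tumours were ~500 mg at 9–10 days. Each mouse received […] of HPLC-purified, neutralized 111In-DOTA peptide via the tail vein. Mice were killed at 0.5, 2, 4 or 24 h pi. Tissues were weighed and γ-counted, expressed as % ID/g; ratios were tumor/tissue % ID/g.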

Substance	Uptake ratio
Ac-Lys(DOTA)-ReCCEHdFRWCKPV-NH2	33.3
DOTA-ReCCEHdFRWCKPV-NH2	49.9

Organism: Mus musculus
Experiment: Uptake Ratio of Tumor/lungs (each in % ID/g) in B16/F1 Murine Melanoma-Bearing C57 Mice at 2 h
Format: functional, organism-based
Settings: not given
Method in brief: (§2)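 Female C57 BL/6 mice, 7–8 weeks old, carried subcutaneous right-flank B16/F1 tumors from 1×10^6 cells and were used 9–10 days later at ~500 mg tumor weight. Each received […] of HPLC-purified, pH-neutralized ¹¹¹In-DOTA peptide by tail vein. Tumor and organs were excised at the stated time, weighed and γ-counted. Each tissue was taken as % ID/g, and tumor/normal-tissue ratios were formed from these values.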

Substance	Uptake ratio
Ac-Lys(DOTA)-ReCCEHdFRWCKPV-NH2	48.6
DOTA-ReCCEHdFRWCKPV-NH2	69.4

Organism: Mus musculus
Experiment: Radioactivity uptake in the pancreas was expressed as a percentage of the injected radioactive dose per gram of tissue (% ID/g) in B16/F1 Murine Melanoma-Bearing C57 Mice at 4 h
Format: functional, organism-based
Settings: not given
Method in brief: as §1

Substance	ID/g
Ac-Lys(DOTA)-ReCCEHdFRWCKPV-NH2	0.057%
DOTA-ReCCEHdFRWCKPV-NH2	0.043%

Organism: Mus musculus
Experiment: Radioactivity uptake in the tumor was expressed as a percentage of the injected radioactive dose per gram of tissue (% ID/g) in B16/F1 Murine Melanoma-Bearing C57 Mice at 0.5 h
Format: functional, organism-based
Settings: not given
Method in brief: as §1

Substance	ID/g
Ac-Lys(DOTA)-ReCCEHdFRWCKPV-NH2	7.15%
DOTA-ReCCEHdFRWCKPV-NH2	10.4%

Organism: Mus musculus
Experiment: Radioactivity uptake in the spleen was expressed as a percentage of the injected radioactive dose per gram of tissue (% ID/g) in B16/F1 Murine Melanoma-Bearing C57 Mice at 2 h
Format: functional, organism-based
Settings: not given
Method in brief: as §1

Substance	ID/g
Ac-Lys(DOTA)-ReCCEHdFRWCKPV-NH2	0.11%
DOTA-ReCCEHdFRWCKPV-NH2	0.09%

Organism: Mus musculus
Experiment: Radioactivity uptake in the tumor was expressed as a percentage of the injected radioactive dose per gram of tissue (% ID/g) in B16/F1 Murine Melanoma-Bearing C57 Mice at 4 h
Format: functional, organism-based
Settings: not given
Method in brief: as §1

Substance	ID/g
Ac-Lys(DOTA)-ReCCEHdFRWCKPV-NH2	6.01%
DOTA-ReCCEHdFRWCKPV-NH2	9.46%

Organism: Mus musculus
Experiment: Radioactivity uptake in the kidneys was expressed as a percentage of the injected radioactive dose per gram of tissue (% ID/g) in B16/F1 Murine Melanoma-Bearing C57 Mice at 24 h
Format: functional, organism-based
Settings: Kidney
Method in brief: as §1

Substance	ID/g
Ac-Lys(DOTA)-ReCCEHdFRWCKPV-NH2	13.4%
DOTA-ReCCEHdFRWCKPV-NH2	5.64%

Organism: Mus musculus
Experiment: Radioactivity uptake in the liver was expressed as a percentage of the injected radioactive dose per gram of tissue (% ID/g) in B16/F1 Murine Melanoma-Bearing C57 Mice at 2 h
Format: functional, organism-based
Settings: not given
Method in brief: as §1

Substance	ID/g
Ac-Lys(DOTA)-ReCCEHdFRWCKPV-NH2	0.24%
DOTA-ReCCEHdFRWCKPV-NH2	0.23%

Organism: Mus musculus
Experiment: Uptake Ratio of Tumor/lungs (each in % ID/g) in B16/F1 Murine Melanoma-Bearing C57 Mice at 0.5 h
Format: functional, organism-based
Settings: not given
Method in brief: as §2

Substance	Uptake ratio
Ac-Lys(DOTA)-ReCCEHdFRWCKPV-NH2	4.7
DOTA-ReCCEHdFRWCKPV-NH2	6.6

Organism: Mus musculus
Experiment: Radioactivity uptake in the lungs was expressed as a percentage of the injected radioactive dose per gram of tissue (% ID/g) in B16/F1 Murine Melanoma-Bearing C57 Mice at 4 h
Format: functional, organism-based
Settings: Lung
Method in brief: as §1

Substance	ID/g
Ac-Lys(DOTA)-ReCCEHdFRWCKPV-NH2	0.18%
DOTA-ReCCEHdFRWCKPV-NH2	0.11%

Organism: Mus musculus
Experiment: Radioactivity uptake in the spleen was expressed as a percentage of the injected radioactive dose per gram of tissue (% ID/g) in B16/F1 Murine Melanoma-Bearing C57 Mice at 24 h
Format: functional, organism-based
Settings: not given
Method in brief: as §1

Substance	ID/g
Ac-Lys(DOTA)-ReCCEHdFRWCKPV-NH2	0.21%
DOTA-ReCCEHdFRWCKPV-NH2	0.14%

Organism: Mus musculus
Experiment: Radioactivity uptake in the blood was expressed as a percentage of the injected radioactive dose per gram of tissue (% ID/g) in B16/F1 Murine Melanoma-Bearing C57 Mice at 24 h
Format: functional, organism-based
Settings: not given
Method in brief: as §1

Substance	ID/g
Ac-Lys(DOTA)-ReCCEHdFRWCKPV-NH2	0.072%
DOTA-ReCCEHdFRWCKPV-NH2	0.01%

Organism: Mus musculus
Experiment: Radioactivity uptake in the tumor was expressed as a percentage of the injected radioactive dose per gram of tissue (% ID/g) in B16/F1 Murine Melanoma-Bearing C57 Mice at 24 h
Format: functional, organism-based
Settings: not given
Method in brief: as §1

Substance	ID/g
Ac-Lys(DOTA)-ReCCEHdFRWCKPV-NH2	3.54%
DOTA-ReCCEHdFRWCKPV-NH2	4.86%

Organism: Mus musculus
Experiment: Radioactivity uptake in the muscle was expressed as a percentage of the injected radioactive dose per gram of tissue (% ID/g) in B16/F1 Murine Melanoma-Bearing C57 Mice at 0.5 h
Format: functional, organism-based
Settings: not given
Method in brief: as §1

Substance	ID/g
Ac-Lys(DOTA)-ReCCEHdFRWCKPV-NH2	0.42%
DOTA-ReCCEHdFRWCKPV-NH2	0.42%

Organism: Mus musculus
Experiment: Uptake Ratio of Tumor/muscle (each in % ID/g) in B16/F1 Murine Melanoma-Bearing C57 Mice at 2 h
Format: functional, organism-based
Settings: Muscle tissue
Method in brief: as §2

Substance	Uptake ratio
Ac-Lys(DOTA)-ReCCEHdFRWCKPV-NH2	468
DOTA-ReCCEHdFRWCKPV-NH2	319

Organism: Mus musculus
Experiment: Radioactivity uptake in the tumor was expressed as a percentage of the injected radioactive dose per gram of tissue (% ID/g) in B16/F1 Murine Melanoma-Bearing C57 Mice at 2 h
Format: functional, organism-based
Settings: not given
Method in brief: as §1

Substance	ID/g
Ac-Lys(DOTA)-ReCCEHdFRWCKPV-NH2	8.15%
DOTA-ReCCEHdFRWCKPV-NH2	11.4%

Organism: Mus musculus
Experiment: Radioactivity uptake in the spleen was expressed as a percentage of the injected radioactive dose per gram of tissue (% ID/g) in B16/F1 Murine Melanoma-Bearing C57 Mice at 4 h
Format: functional, organism-based
Settings: not given
Method in brief: as §1

Substance	ID/g
Ac-Lys(DOTA)-ReCCEHdFRWCKPV-NH2	0.19%
DOTA-ReCCEHdFRWCKPV-NH2	0.22%

Organism: Mus musculus
Experiment: Radioactivity uptake in the heart was expressed as a percentage of the injected radioactive dose per gram of tissue (% ID/g) in B16/F1 Murine Melanoma-Bearing C57 Mice at 2 h
Format: functional, organism-based
Settings: not given
Method in brief: as §1

Substance	ID/g
Ac-Lys(DOTA)-ReCCEHdFRWCKPV-NH2	0.08%
DOTA-ReCCEHdFRWCKPV-NH2	0.066%

Organism: Mus musculus
Experiment: Radioactivity uptake in the pancreas was expressed as a percentage of the injected radioactive dose per gram of tissue (% ID/g) in B16/F1 Murine Melanoma-Bearing C57 Mice at 24 h
Format: functional, organism-based
Settings: not given
Method in brief: as §1

Substance	ID/g
Ac-Lys(DOTA)-ReCCEHdFRWCKPV-NH2	0.18%
DOTA-ReCCEHdFRWCKPV-NH2	0.027%

Organism: Mus musculus
Experiment: Radioactivity uptake in the kidneys was expressed as a percentage of the injected radioactive dose per gram of tissue (% ID/g) in B16/F1 Murine Melanoma-Bearing C57 Mice at 2 h
Format: functional, organism-based
Settings: Kidney
Method in brief: as §1

Substance	ID/g
Ac-Lys(DOTA)-ReCCEHdFRWCKPV-NH2	18.4%
DOTA-ReCCEHdFRWCKPV-NH2	8.98%

Organism: Mus musculus
Experiment: Radioactivity uptake in the blood was expressed as a percentage of the injected radioactive dose per gram of tissue (% ID/g) in B16/F1 Murine Melanoma-Bearing C57 Mice at 4 h
Format: functional, organism-based
Settings: not given
Method in brief: as §1

Substance	ID/g
Ac-Lys(DOTA)-ReCCEHdFRWCKPV-NH2	0.082%
DOTA-ReCCEHdFRWCKPV-NH2	0.034%

Organism: Mus musculus
Experiment: Radioactivity uptake in the kidneys was expressed as a percentage of the injected radioactive dose per gram of tissue (% ID/g) in B16/F1 Murine Melanoma-Bearing C57 Mice at 4 h
Format: functional, organism-based
Settings: Kidney
Method in brief: as §1

Substance	ID/g
Ac-Lys(DOTA)-ReCCEHdFRWCKPV-NH2	19%
DOTA-ReCCEHdFRWCKPV-NH2	9.27%
